Experimental data from different studies.
Each line is one published result; the experiments were not run side by side.
F11: Coagulation factor XI (F11, Homo sapiens, UniProt P03951)
A disintegrin and metalloproteinase with thrombospondin motifs 7: A disintegrin and metalloproteinase with thrombospondin motifs 7 (Homo sapiens, UniProt Q9UKP4)
PDE1C: Dual specificity calcium/calmodulin-dependent 3',5'-cyclic nucleotide phosphodiesterase 1C (PDE1C, Homo sapiens, UniProt Q14123)
HDAC5: Histone deacetylase 5 (HDAC5, Homo sapiens, UniProt Q9UQL6)

SMILES | target | effect on | action | technique | pH | IC50 [nM]
O=c1oc(-c2ccco2)nc2ccccc12 | F11 | enzyme activity | inhibitor | absorbance | pH 7.4 | > 50000
Cn1nccc1[C@]1(CNC(=O)c2ccccc2-c2ccc(C(F)(F)F)cc2)NC(=O)NC1=O | A disintegrin and metalloproteinase with thrombospondin motifs 7 | enzyme activity | inhibitor | FRET |  | 12
Cc1cc2c(c(=O)[nH]1)C(=O)O/C2=C\c1ccc(F)cc1OC(C)C | PDE1C | enzyme activity | inhibitor | radiometric |  | 709
O=C(/C=C/c1ccc(O)c2oc(-c3ccc(O)c(O)c3)cc12)O[C@H](Cc1ccc(O)c(O)c1)C(=O)O | YTH domain-containing family protein 2 (YTHDF2, Homo sapiens, UniProt Q9Y5A9) | ligand displacement |  | FP |  | 6000
O=c1oc(-c2cccnc2)nc2ccccc12 | F11 | enzyme activity | inhibitor | absorbance | pH 7.4 | > 50000
O=C(NO)c1cncc(OS(=O)(=O)Oc2ccc(-n3ccnc3)cc2)c1 | HDAC5 | enzyme activity | inhibitor | fluorescence |  | 3560
O=C1NC(=O)[C@](CNC(=O)c2cnn(-c3ccc(F)cc3)n2)(C2CC2)N1 | A disintegrin and metalloproteinase with thrombospondin motifs 7 | enzyme activity | inhibitor | FRET |  | 25.6
CCOc1ccccc1/C=C1\OC(=O)c2c1cc(C)[nH]c2=O | PDE1C | enzyme activity | inhibitor | radiometric |  | 147
COc1ccc(C[C@H]2COC(=O)[C@@H]2Cc2ccc(OCC(=O)Nc3ccc(C(=O)Nc4ccccc4N)cc3)c(OC)c2)cc1OC | HDAC5 | enzyme activity | inhibitor |  |  | > 10000
O=C(NO)c1cncc(OS(=O)(=O)Oc2ccc3ccccc3c2)c1 | HDAC5 | enzyme activity | inhibitor | fluorescence |  | 8200
CCCC(=O)NCCCN1CCc2c([nH]c3ccc(Cl)cc23)C1 | Sodium-dependent dopamine transporter (SLC6A3, Homo sapiens, UniProt Q01959, F155Y) | transporter uptake | inhibitor |  |  | 18200
Cc1cc2c(c(=O)[nH]1)C(=O)O/C2=C\c1ccccc1OCC1CC1 | PDE1C | enzyme activity | inhibitor | radiometric |  | 190
Cn1nccc1[C@]1(CNC(=O)c2ccc(C(F)(F)F)c(F)c2-c2ccc(C(F)(F)F)cc2)NC(=O)NC1=O | A disintegrin and metalloproteinase with thrombospondin motifs 7 | enzyme activity | inhibitor | FRET |  | 9.5
Cc1cc2c(c(=O)[nH]1)C(=O)O/C2=C\c1cc(F)ccc1OCCN1CCOCC1 | PDE1C | enzyme activity | inhibitor | radiometric |  | 31
Cn1nccc1[C@]1(CNC(=O)c2ccc(Cl)c(F)c2-c2ccc(C(F)(F)F)cc2)NC(=O)NC1=O | A disintegrin and metalloproteinase with thrombospondin motifs 7 | enzyme activity | inhibitor | FRET |  | 3.2
